# Reference: ChEMBL document CHEMBL2384906, “Biological activity, design, synthesis and structure activity relationship of some novel derivatives of curcumin containing sulfonamides” (Eur J Med Chem, 2013)
# Active and inactive are the calls of the source. The calls are words filed in the database; no cut-off is given here.
# Tests used:
# [1] = system: Mus musculus; experiment: Antiinflammatory activity in mouse assessed as inhibition of carrageenan-induced increase in paw volume at 200 mg/kg administered 1 hr prior to carrageenan challenge measured after 3 hrs relative to control; type: functional
# Summary of the method: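 Mice were fasted 2 h and placed in groups of five. Controls received saline i.p. Phenylbutazone was given at 100 mg/kg i.p., curcumin at 200 mg/kg i.p., and derivatives at 200 mg/kg. After 1 h, 0.1 mL of 1% carrageenan in saline was injected subplantar into the right hind paw. Paw volume was followed by plethysmometer for 3 h, and % inhibition was calculated as (Vc − Vt)/Vc × 100.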
# [2] = system: HCT-116; experiment: Cytotoxicity against human HCT116 cells after 24 hrs by MTT assay; type: functional, cell-based
# Summary of the method: (§1)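 The MTT assay seeded 5 × 10⁴ cells per well and grew them 24 h in RPMI 1640 with compound at 2.5–200 µM. Medium without cells was the blank and adriamycin the positive control. MTT was added for 4 h at 37 °C, formazan was solubilised, and absorbance was read at 570 nm. IC50 is the concentration that cuts viability 50% against untreated cells.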
# [3] = system: QG-56; experiment: Cytotoxicity against human QG56 cells after 24 hrs by MTT assay; type: functional, cell-based; summary of the method: as §1
# [4] = system: HeLa; experiment: Cytotoxicity against human HeLa cells after 24 hrs by MTT assay; type: functional, cell-based; summary of the method: as §1
# [5] = system: HepG2; experiment: Cytotoxicity against human HepG2 cells after 24 hrs by MTT assay; type: functional, cell-based; summary of the method: as §1
# [6] = system: Trichoderma viride; experiment: Antifungal activity against Trichoderma viride MTCC 1107 after 48 hrs; type: functional; settings: MTCC 1107, 48 h
# [7] = system: Trichoderma viride; experiment: Antifungal activity against Trichoderma viride MTCC 1107 assessed as zone of inhibition at 20 uM after 48 hrs by disc diffusion method; type: functional; settings: MTCC 1107, 48 h, read-out: IZ
# Summary of the method: (§2)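 Spores from 4-day potato dextrose agar cultures, suspended in sterile water at 1.5 × 10⁵ CFU/mL. 0.2 mL was spread on potato dextrose agar. 5 mm filter-paper discs soaked with test compound were laid on the lawn. Incubation was 48 h at 28 °C, then the inhibition zone was measured in mm. Fluconazole was the positive control and acetone the negative control.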
# [8] = system: Trichoderma viride; experiment: Antifungal activity against Trichoderma viride MTCC 1107 assessed as zone of inhibition at 40 uM after 48 hrs by disc diffusion method; type: functional; settings: MTCC 1107, 48 h, read-out: IZ; summary of the method: as §2
# [9] = system: Trichoderma viride; experiment: Antifungal activity against Trichoderma viride MTCC 1107 assessed as zone of inhibition at 80 uM after 48 hrs by disc diffusion method; type: functional; settings: MTCC 1107, 48 h, read-out: IZ; summary of the method: as §2
# [10] = system: Curvularia lunata; experiment: Antifungal activity against Curvularia lunata MTCC 581 after 48 hrs; type: functional; settings: MTCC 581, 48 h
# [11] = system: Curvularia lunata; experiment: Antifungal activity against Curvularia lunata MTCC 581 assessed as zone of inhibition at 20 uM after 48 hrs by disc diffusion method; type: functional; settings: MTCC 581, 48 h, read-out: IZ; summary of the method: as §2
# [12] = system: Curvularia lunata; experiment: Antifungal activity against Curvularia lunata MTCC 581 assessed as zone of inhibition at 40 uM after 48 hrs by disc diffusion method; type: functional; settings: MTCC 581, 48 h, read-out: IZ; summary of the method: as §2
# [13] = system: Aspergillus flavus; experiment: Antifungal activity against Aspergillus flavus MTCC 1021 after 48 hrs; type: functional; settings: MTCC 1021, 48 h
# [14] = system: Curvularia lunata; experiment: Antifungal activity against Curvularia lunata MTCC 581 assessed as zone of inhibition at 80 uM after 48 hrs by disc diffusion method; type: functional; settings: MTCC 581, 48 h, read-out: IZ; summary of the method: as §2
# [15] = system: Aspergillus flavus; experiment: Antifungal activity against Aspergillus flavus MTCC 1021 assessed as zone of inhibition at 20 uM after 48 hrs by disc diffusion method; type: functional; summary of the method: as §2
# [16] = system: Aspergillus flavus; experiment: Antifungal activity against Aspergillus flavus MTCC 1021 assessed as zone of inhibition at 40 uM after 48 hrs by disc diffusion method; type: functional; settings: MTCC 1021, 48 h, read-out: IZ; summary of the method: as §2
# [17] = system: Aspergillus flavus; experiment: Antifungal activity against Aspergillus flavus MTCC 1021 assessed as zone of inhibition at 80 uM after 48 hrs by disc diffusion method; type: functional; settings: MTCC 1021, 48 h, read-out: IZ; summary of the method: as §2
# [18] = system: Aspergillus niger; experiment: Antifungal activity against Aspergillus niger MTCC 1108 after 48 hrs; type: functional; settings: MTCC 1108, 48 h
# [19] = system: Aspergillus niger; experiment: Antifungal activity against Aspergillus niger MTCC 1108 assessed as zone of inhibition at 20 uM after 48 hrs by disc diffusion method; type: functional; summary of the method: as §2
# [20] = system: Aspergillus niger; experiment: Antifungal activity against Aspergillus niger MTCC 1108 assessed as zone of inhibition at 40 uM after 48 hrs by disc diffusion method; type: functional; settings: MTCC 1108, 48 h, read-out: IZ; summary of the method: as §2
# [21] = system: Aspergillus niger; experiment: Antifungal activity against Aspergillus niger MTCC 1108 assessed as zone of inhibition at 80 uM after 48 hrs by disc diffusion method; type: functional; settings: MTCC 1108, 48 h, read-out: IZ; summary of the method: as §2
# [22] = system: Escherichia coli; experiment: Antimicrobial activity against Escherichia coli ATCC 35218 after 24 hrs by broth micro serial dilution method; type: functional; settings: ATCC 35218, 24 h
# Summary of the method: (§3)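 This was broth microdilution in autoclaved Mueller-Hinton broth. 150 µL of compound per well was serially diluted […], and 50 µL of test organism was added. Plates were incubated 24 h at 37 °C and optical density was read.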
# [23] = system: Escherichia coli; experiment: Antimicrobial activity against Escherichia coli ATCC 35218 assessed as diameter of inhibition zone at 20 uM after 24 hrs by Kirby -Baur disc diffusion method; type: functional; settings: ATCC 35218, 24 h, read-out: DIZ
# Summary of the method: (§4)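 Kirby-Bauer disc diffusion was used. Acetone stocks (160 µM) were serially doubled down to 80, 40 and 20 µM. 4 µL of each went onto 5 mm sterile paper discs, which were dried 30 min at 50 °C. Inoculum was 1.5 × 10⁸ CFU/mL diluted to 3 × 10² CFU/mL, and 50 µL was spread on Mueller-Hinton agar. After 24 h at 37 °C the inhibition-zone diameter was measured. Ciprofloxacin served as positive control.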
# [24] = system: Escherichia coli; experiment: Antimicrobial activity against Escherichia coli ATCC 35218 assessed as diameter of inhibition zone at 40 uM after 24 hrs by Kirby -Baur disc diffusion method; type: functional; settings: ATCC 35218, 24 h, read-out: DIZ; summary of the method: as §4
# [25] = system: Escherichia coli; experiment: Antimicrobial activity against Escherichia coli ATCC 35218 assessed as diameter of inhibition zone at 80 uM after 24 hrs by Kirby -Baur disc diffusion method; type: functional; settings: ATCC 35218, 24 h, read-out: DIZ; summary of the method: as §4
# [26] = system: Pseudomonas aeruginosa; experiment: Antimicrobial activity against Pseudomonas aeruginosa ATCC 15499 after 24 hrs by broth micro serial dilution method; type: functional; settings: ATCC 15499, 24 h; summary of the method: as §3
# [27] = system: Pseudomonas aeruginosa; experiment: Antimicrobial activity against Pseudomonas aeruginosa ATCC 15499 assessed as diameter of inhibition zone at 20 uM after 24 hrs by Kirby -Baur disc diffusion method; type: functional; settings: ATCC 15499, 24 h, read-out: DIZ; summary of the method: as §4
# [28] = system: Pseudomonas aeruginosa; experiment: Antimicrobial activity against Pseudomonas aeruginosa ATCC 15499 assessed as diameter of inhibition zone at 40 uM after 24 hrs by Kirby -Baur disc diffusion method; type: functional; settings: ATCC 15499, 24 h, read-out: DIZ; summary of the method: as §4
# [29] = system: Pseudomonas aeruginosa; experiment: Antimicrobial activity against Pseudomonas aeruginosa ATCC 15499 assessed as diameter of inhibition zone at 80 uM after 24 hrs by Kirby -Baur disc diffusion method; type: functional; settings: ATCC 15499, 24 h, read-out: DIZ; summary of the method: as §4
# [30] = system: Salmonella typhi; experiment: Antimicrobial activity against Salmonella typhi ATCC 23564 after 24 hrs by broth micro serial dilution method; type: functional, Salmonella enterica subsp. enterica serovar Typhi; settings: Salmonella enterica, ATCC 23564, 24 h
# [31] = system: Salmonella typhi; experiment: Antimicrobial activity against Salmonella typhi ATCC 23564 assessed as diameter of inhibition zone at 20 uM after 24 hrs by Kirby -Baur disc diffusion method; type: functional, Salmonella enterica subsp. enterica serovar Typhi; settings: Salmonella enterica, ATCC 23564, 24 h; read-out: DIZ
# [32] = system: Salmonella typhi; experiment: Antimicrobial activity against Salmonella typhi ATCC 23564 assessed as diameter of inhibition zone at 40 uM after 24 hrs by Kirby -Baur disc diffusion method; type: functional, Salmonella enterica subsp. enterica serovar Typhi; settings: Salmonella enterica, ATCC 23564, 24 h; read-out: DIZ
# [33] = system: Salmonella typhi; experiment: Antimicrobial activity against Salmonella typhi ATCC 23564 assessed as diameter of inhibition zone at 80 uM after 24 hrs by Kirby -Baur disc diffusion method; type: functional, Salmonella enterica subsp. enterica serovar Typhi; settings: Salmonella enterica, ATCC 23564, 24 h; read-out: DIZ
# [34] = system: Bacillus cereus; experiment: Antimicrobial activity against Bacillus cereus MTCC 7350 after 24 hrs by broth micro serial dilution method; type: functional; settings: MTCC 7350, 24 h; summary of the method: as §3
# [35] = system: Bacillus cereus; experiment: Antimicrobial activity against Bacillus cereus MTCC 7350 assessed as diameter of inhibition zone at 20 uM after 24 hrs by Kirby -Baur disc diffusion method; type: functional; settings: MTCC 7350, 24 h, read-out: DIZ; summary of the method: as §4
# [36] = system: Bacillus cereus; experiment: Antimicrobial activity against Bacillus cereus MTCC 7350 assessed as diameter of inhibition zone at 40 uM after 24 hrs by Kirby -Baur disc diffusion method; type: functional; settings: MTCC 7350, 24 h, read-out: DIZ; summary of the method: as §4
# [37] = system: Bacillus cereus; experiment: Antimicrobial activity against Bacillus cereus MTCC 7350 assessed as diameter of inhibition zone at 80 uM after 24 hrs by Kirby -Baur disc diffusion method; type: functional; settings: MTCC 7350, 24 h, read-out: DIZ; summary of the method: as §4
# [38] = system: Staphylococcus aureus; experiment: Antimicrobial activity against Staphylococcus aureus ATCC 11632 after 24 hrs by broth micro serial dilution method; type: functional; settings: ATCC 11632, 24 h; summary of the method: as §3
# [39] = system: Staphylococcus aureus; experiment: Antimicrobial activity against Staphylococcus aureus ATCC 11632 assessed as diameter of inhibition zone at 20 uM after 24 hrs by Kirby -Baur disc diffusion method; type: functional; settings: ATCC 11632, 24 h, read-out: DIZ; summary of the method: as §4
# [40] = system: Staphylococcus aureus; experiment: Antimicrobial activity against Staphylococcus aureus ATCC 11632 assessed as diameter of inhibition zone at 40 uM after 24 hrs by Kirby -Baur disc diffusion method; type: functional; settings: ATCC 11632, 24 h, read-out: DIZ; summary of the method: as §4
# [41] = system: Staphylococcus aureus; experiment: Antimicrobial activity against Staphylococcus aureus ATCC 11632 assessed as diameter of inhibition zone at 80 uM after 24 hrs by Kirby -Baur disc diffusion method; type: functional; settings: ATCC 11632, 24 h, read-out: DIZ; summary of the method: as §4
smiles,measurement,setting,value
COc1cc(/C=C/C(CC(/C=C/c2ccc(O)c(OC)c2)=N/c2ccc(S(=O)(=O)Nc3ccccn3)cc2)=N\c2ccc(S(=O)(=O)Nc3ccccn3)cc2)ccc1O,inhibition in vivo at 200 mg/kg,[1],9.6%
same,IC50,[2],50 µM
same,IC50,[3],100 µM
same,IC50,[4],50 µM
same,IC50,[5],100 µM
same,MIC,[6],20 µM
same,zone of inhibition at 20 µM,[7],10 mm
same,zone of inhibition at 40 µM,[8],13 mm
same,zone of inhibition at 80 µM,[9],17 mm
same,MIC,[10],80 µM
same,zone of inhibition at 20 µM,[11],9 mm
same,zone of inhibition at 40 µM,[12],9 mm
same,MIC,[13],> 80 µM
same,zone of inhibition at 80 µM,[14],12 mm
same,inhibition zone (IZ),[15],inactive
same,zone of inhibition at 40 µM,[16],9 mm
same,zone of inhibition at 80 µM,[17],11 mm
same,MIC,[18],80 µM
same,inhibition zone (IZ),[19],inactive
same,zone of inhibition at 40 µM,[20],9 mm
same,zone of inhibition at 80 µM,[21],12 mm
same,MIC,[22],40 µM
same,zone of inhibition at 20 µM,[23],12 mm
same,zone of inhibition at 40 µM,[24],16 mm
same,zone of inhibition at 80 µM,[25],17 mm
same,MIC,[26],40 µM
same,zone of inhibition at 20 µM,[27],13 mm
same,zone of inhibition at 40 µM,[28],16 mm
same,zone of inhibition at 80 µM,[29],18 mm
same,MIC,[30],40 µM
same,zone of inhibition at 20 µM,[31],12 mm
same,zone of inhibition at 40 µM,[32],17 mm
same,zone of inhibition at 80 µM,[33],19 mm
same,MIC,[34],40 µM
same,zone of inhibition at 20 µM,[35],10 mm
same,zone of inhibition at 40 µM,[36],15 mm
same,zone of inhibition at 80 µM,[37],18 mm
same,MIC,[38],40 µM
same,zone of inhibition at 20 µM,[39],13 mm
same,zone of inhibition at 40 µM,[40],17 mm
same,zone of inhibition at 80 µM,[41],19 mm
